Assay outcomes: PubChem, several laboratories
GSK3B inh: human GSK3beta kinase inhibitors, primary screen, biochemical, cell-free homogeneous, HTS. activity score (negative = inhibition), % at 10 µM. Glycogen synthase kinase-3 beta (Homo sapiens), P49841. 0.038% of 300,000 active. GST-GSK3beta kinase, ADP-Glo luminescence, 60 min; active compounds read low;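 active means more than half of replicate wells score below -50%, meaning over 50% inhibition versus plate controls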;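 further: 0% = median DMSO wells and -100% = median GW8510 positive control wells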
Target sequence (P49841 whole entry, looked up): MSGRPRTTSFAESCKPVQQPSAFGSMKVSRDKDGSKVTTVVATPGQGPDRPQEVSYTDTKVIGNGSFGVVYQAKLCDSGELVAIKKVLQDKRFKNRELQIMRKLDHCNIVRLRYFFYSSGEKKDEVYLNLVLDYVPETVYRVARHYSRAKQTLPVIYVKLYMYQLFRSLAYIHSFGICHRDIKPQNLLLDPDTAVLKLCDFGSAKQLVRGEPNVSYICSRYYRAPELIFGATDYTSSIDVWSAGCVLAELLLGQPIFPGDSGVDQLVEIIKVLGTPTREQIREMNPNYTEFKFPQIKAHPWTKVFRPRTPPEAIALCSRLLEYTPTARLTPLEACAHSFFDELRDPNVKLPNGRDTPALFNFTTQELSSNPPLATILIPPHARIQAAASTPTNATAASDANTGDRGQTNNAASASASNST
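test system = GST-tagged human GSK3beta kinase, cell-free | reagent = 25 µM ATP with peptide substrate | dosing = one dose of 10 µM per compound | schedule = 60 min reaction, RT | detection = luminescent ADP-Glo measurement of ADP formed | control set = DMSO neutral wells and GW8510 at 20 µM as positive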
GSK3 alpha inh: blockers of GSK3A enzyme activity – biochemical, luminescence, cell-free homogeneous, HTS, primary screen | Glycogen synthase kinase-3 alpha (Homo sapiens), P49840 | GSK-3 alpha kinase, ADP-Glo luminescence, 60 min | inhibition, % at 10 µM | 0.1% of 320,000 active;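 active means more than half of replicates show inhibition above 20%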;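 further: GST-tagged GSK-3 alpha with peptide substrate and 25 µM ATP; 0% = DMSO neutral wells and 100% = GW8510 positive control wells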
MEKK2wt PB1 HTS: modulators of MEK5 binding to wildtype MEKK2, primary screen, biochemical, multiplex bead flow cytometry, Alexa488-MEK5; Mitogen-activated protein kinase kinase kinase 2 (Homo sapiens), Q9Y2U5; 1.1% of 290,000 active; Alexa488-MEK5 binding to MEKK2 WT; actives lie on both sides; binding response (% of control), % at 10 µM; in the data active means binding response below about 67% or above about 130%
MEKK2mut PB1 HTS: MEK5 binding signal on mutant MEKK2 PB1, primary screen, biochemical, multiplex bead flow cytometry, Alexa488-MEK5; Alexa488-MEK5 binding to MEKK2 mutant; percent response, % at 10 µM; 0.35% of 290,000 active; in the data active means percent response above about 24%, passing the limit was not always enough
MEKK3 PB1 HTS: modulators of MEKK3-MEK5 PB1 binding, primary screen, biochemical, wildtype MEKK3, multiplex bead flow cytometry, Alexa488-MEK5 | bead-based flow cytometry, Alexa488-MEK5 binding to MEKK3; actives lie on both sides; 0 = blocked by unlabeled MEK5, 100 = vehicle | binding response (% of control), % at 10 µM | 1.4% of 290,000 active;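 active means binding response more than 3 SD above or below the average of its plate-row segment, actives on both sides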;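 further: Alexa488 bead fluorescence after subtracting the streptavidin-only scavenger bead signal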
STK33 inh: inhibitors of purified STK33 kinase, primary screen, biochemical, ADP-Glo luminescence, homogeneous, cell-free; MBP phosphorylation; 0.073% of 320,000 active; Serine/threonine-protein kinase 33 (Homo sapiens), Q9BYT3; AID 2661, 2010; inhibition, % at 10 µM;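 active means inhibition at or above 25%, using the most active replicate where run in duplicate; inactive means inhibition below 25%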
MEKK2wt confirm: modulators of MEK5 binding to wildtype MEKK2, confirmation, biochemical, single concentration, multiplex bead flow cytometry | binding response (% of control), % at 10 µM | Alexa488-MEK5 binding to MEKK2 WT; actives lie on both sides | shares compounds with MEKK3 PB1 HTS | 2.4% of 5,900 active | AID 1892, 2009; in the data active means binding response below about 16% or above about 210%; inactive means in between
MEKK2mut confirm: mutant MEKK2 PB1-MEK5 binding signal retest – biochemical, single concentration, multiplex bead flow cytometry, confirmation | Alexa488-MEK5 binding to MEKK2 mutant | AID 1893, 2009 | shares compounds with MEKK3 PB1 HTS | 2% of 5,900 active | percent response, % at 10 µM; in the data active means percent response mostly above about 71%, no sharp cut-off; inactive means mostly below about 38%;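 further: higher means compound restores mutant binding toward wildtype level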
MEKK3 confirm: MEKK3 wild-type PB1 binding to MEK5, inhibitors, confirmation, biochemical, bead multiplex flow cytometry, single concentration, wildtype | shares compounds with MEKK3 PB1 HTS | Alexa488-MEK5 binding to MEKK3; active compounds read low | binding response (% of control), % at 10 µM | 1.8% of 5,900 active | AID 1894, 2009;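 active means binding response below 72% of control, or above a set upper limit, though filed actives all read lower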;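 further: 100% = DMSO only wells and 0% = binding blocked by excess unlabeled MEK5; lower values mean stronger disruption of MEK5 binding to MEKK3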
Starred values were filed as active, the others as inactive; . = not tested or not shown; [ ] = remark or other dose. Compounds with a hit are over-represented: about 2.1% of the library has one in this group of screens.

SMILES | GSK3B inh | GSK3 alpha inh | MEKK2wt PB1 HTS | MEKK2mut PB1 HTS | MEKK3 PB1 HTS | STK33 inh | MEKK2wt confirm | MEKK2mut confirm | MEKK3 confirm
O=C(OCCC1Oc2cccnc2NC1=O)c1ccc([N+](=O)[O-])cc1 (stereo not given) | 2 | -4 | 75 | -9 | 74*[inhibitor] | -1 | 100 | -1 | 99
O=C(Nc1ccccn1)C1(c2cccs2)CCOCC1 | -1 | 0 | 92 | -1 | 90 | 1 | . | . | .
CC(=O)c1c(N2CCN(c3ccccc3)CC2)nc(=S)n(-c2ccccc2)c1C | 2 | 0 | 23*[inhibitor] | 11 | 82 | 0 | 93 | -7 | 94
Cc1ccc(NC(=O)c2c([N+](=O)[O-])c(C(C)(C)C)nn2C)c(C)c1 | 0 | 2 | 109 | 1 | 137* | 0 | 103 | 4 | 105
CCOc1cc(N(CC)CC)ccc1/C=C(/C#N)c1nc2ccccc2[nH]1 | -1 | -7 | . | . | . | -1 | . | . | .
O=C(CCc1nc2ccccc2c(=O)[nH]1)Nc1cc(C(F)(F)F)ccc1N1CCCC1 | . | -2 | . | . | . | 0 | . | . | .
O=C(Cc1coc2ccc3ccccc3c12)NCc1ccccc1 | 0 | -5 | 91 | 0 | 93 | 0 | . | . | .
Cc1ccc(NC(=O)C(=O)NCCc2c[nH]c3ccccc23)c(C)c1 | 3 | -3 | 99 | -5 | 95 | 0 | . | . | .
O=Cc1cc(-c2ccccc2)[nH]c1-c1ccccc1 | . | 4 | 102 | 0 | 104 | -2 | . | . | .
CC(OC(=O)C(C)N1C(=O)C2C3C=CC(C4CC34)C2C1=O)C(=O)c1ccccc1 (stereo not given) | 5 | -2 | 111 | 1 | 145* | 0 | 101 | 3 | 99
COc1ccc(NC(=O)CC2C(=O)N(c3ccc(Cl)cc3)C(=S)N2CCc2ccncc2)cc1 (stereo not given) | 3 | -2 | 108 | 6 | 107 | -1 | . | . | .
COc1cc(OC)cc(C(=O)NNC(=O)c2ccccn2)c1 | 0 | -2 | 106 | 0 | 135* | -1 | 113 | 5 | 105
COc1cc(/C=N/NC(=O)CN(Cc2ccccc2)S(=O)(=O)c2ccc3c(c2)OCCO3)ccc1O | 0 | 1 | 107 | 0 | 136* | -1 | 101 | 0 | 102
COc1ccc(-c2noc(-c3ccccc3C(=O)Nc3cccnc3)n2)cc1 | 1 | -1 | 98 | 26* | 100 | -2 | 102 | 3 | 107
CCN1CCN(CCNC(=O)c2ccc(/C=C3/Sc4ccccc4N(Cc4ccccc4C)C3=O)cc2)CC1 | -3 | . | 203* | 54* | 104 | . | 193 | 67 | 110
CC1(C)Cc2nc(N3CCCC3)c(C#N)cc2CO1 | 3 | -1 | 117 | 2 | 129* | 2 | 99 | -7 | 101
COc1ccc(NC(=O)C2CCCN(C(=O)c3ccc(Cl)cc3)C2)cc1Cl (stereo not given) | . | -1 | . | . | . | 0 | . | . | .
COCCCN1C(=O)C(=O)/C(=C(/O)c2ccc(OC)cc2)C12C(=O)N(C)c1ccccc12 (stereo not given) | 0 | . | -3.0*[inhibitor] | 2 | 1.0*[inhibitor] | -1 | 104 | 4 | 101
CNS(=O)(=O)c1ccc2c(c1)NC(=O)C1CCCN21 (stereo not given) | -4 | 5 | 110 | 0 | 153* | 1 | 103 | 3 | 101
Cc1ccc(S(=O)(=O)NC(=O)N(C)C2CCCCC2)cc1 | 4 | -4 | 130 | 28 | 130* | 1 | 84 | -4 | 100
ON=C1c2cc(OCCN3CCCCC3)ccc2-c2ccc(OCCN3CCCCC3)cc21 | 0 | -1 | 232* | 31* | 117 | 1 | 180 | 48 | 105
Cc1ccc(NS(=O)(=O)c2cc(C(=O)Nc3cccnc3)ccc2C)cc1 | -2 | -1 | 98 | 1 | 99 | -1 | . | . | .
CCN(CC)S(=O)(=O)c1ccc(N2CCOCC2)c(NC(=O)c2cccc3ccccc23)c1 | 0 | -6 | 101 | -1 | 91 | -1 | . | . | .
CC(NC(=O)/C=C/c1ccco1)c1nc2ccccc2n1Cc1ccccc1F (stereo not given) | -26 | 1 | 107 | 1 | 135* | -1 | 76 | -10 | 76
O=C(CCSCc1ccc(Cl)cc1)NCCc1ccccc1 | -2 | 0 | 102 | 0 | 142* | -2 | 96 | -6 | 101
SMILES | GSK3B inh | GSK3 alpha inh | MEKK2wt PB1 HTS | MEKK2mut PB1 HTS | MEKK3 PB1 HTS | STK33 inh | MEKK2wt confirm | MEKK2mut confirm | MEKK3 confirm
CCOC(=O)c1c(NC(=S)Nc2ccc(Cl)cc2)sc2c1CCN(C)C2 | . | 2 | 81 | -1 | 118 | 0 | . | . | .
O=C(Nc1cc(S(=O)(=O)N2CCOCC2)ccc1Cl)c1cc([N+](=O)[O-])ccc1Cl | . | -4 | . | . | . | 0 | . | . | .
COc1ccc(/C=N/NC(=O)c2ccc(O)cc2)cc1CN1CCCc2ccccc21 | -1 | -7 | 44*[inhibitor] | 24 | 97 | -2 | 88 | -9 | 103
CC(C)(C)CC(=O)Nc1cc(S(=O)(=O)N2CCCCCC2)ccc1Cl | -1 | -1 | 97 | 1 | 104 | -1 | . | . | .
CCC(C)(C)n1nnnc1C(c1cc(OC)ccc1OC)N1CCN(Cc2ccccc2)CC1 (stereo not given) | 2 | 0 | 102 | 0 | 104 | -1 | . | . | .
COc1ccc(N2C(=O)CC(Sc3ncn[nH]3)C2=O)c(OC)c1 (stereo not given) | 1 | -2 | 116 | 11 | 122* | 0 | 102 | -2 | 101
O=C(C(=O)N1CCN(c2ccc([N+](=O)[O-])cc2)CC1)c1cn(CC(=O)N2CCOCC2)c2ccccc12 | 0 | -14 | 110 | 8 | 105 | 0 | . | . | .
